This is an account of results in ChEMBL document CHEMBL1255220, “Synthesis and antitumor effect in vitro and in vivo of substituted 1,3-dihydroindole-2-ones” (J Med Chem, 2010).

Data set [1] deals with MCF7. Put plainly: Cytotoxicity against human MCF7 cells after 72 hrs by WST-1 assay. The format is functional, cell-based. In outline:
(§1)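 Cells seeded at 3×10³/well; next day serially diluted compound added in triplicate; 72 h at 37 °C, 5% CO₂. Viable cells measured with WST-1 reagent (1 h), absorbance 450 nm minus 690 nm reference. IC50 is mean ± SD of at least two experiments run in triplicate. MCF-7 grown in DMEM, PC3 in RPMI, each with 10% serum.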
For orientation: Tetrazolium dyes change colour on reduction, which living cells bring about.

Data set [2] deals with PC-3. As to the kind of experiment: Cytotoxicity against human PC3 cells after 72 hrs by WST-1 assay. Type of data set: functional, cell-based. An outline of the steps:
as §1

The subject of a further data set is MDA-MB-468. Put plainly: Cytotoxicity against human MDA-MB-468 cells. Type of data set: functional, cell-based.
A further data set has as its system MDA-MB-231. Put plainly: Cytotoxicity against human MDA-MB-231 cells. Type of data set: functional, cell-based.
Data set [3] deals with PC-3. Put plainly: Antitumor activity against human PC3 cells xenografted in sc dosed NMRI mouse assessed as tumor regression dose. The format is functional. An outline of the steps: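 1e7 PC3 cells (grown in RPMI + 10% FBS) in PBS/Matrigel 1:1 injected sc into female NMRI nude mice or female NIH-RNU nude rats. Compound dosed iv three times per week. Tumour regression dose recorded. Rat effective doses were estimated from mouse xenografts using a 0.5 mouse-to-rat conversion factor.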

Data set [4] is described as follows: Therapeutic index, ratio of MTD in rat to ED50 for antitumor activity against human PC3 cells xenografted in rat. The format is cell-based, PC-3. As to conditions: in vivo, read-out: TI. An outline of the steps:
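PC3 human prostate cancer cells (1e7, grown in RPMI + 10% FBS, suspended in PBS + Matrigel) were implanted sc in female nude rats (NIHRNU-M) or nude mice (NMRI/nude), with iv dosing 3×/week. Rat MTD came from a single iv dose. Effective rat doses were estimated from mouse xenografts using a mouse-to-rat conversion factor of 0.5. Index = rat toxic dose / rat effective dose.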

The nature of data set [5]: AUC in mouse at 5 mg/kg, iv. The format is ADME, organism-based. The arrangement: dose 5 mg/kg, route intravenous. The following applies: plasma. In outline: (§2)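 Compound given as single iv dose to mice or rats. Plasma samples prepared by protein precipitation with acetonitrile containing 1 μg/mL internal standard (3:1 v/v). Analysed by UPLC-MS/MS on a C18 reversed-phase column at 40 °C with an acetonitrile–0.05% formic acid gradient. Half-life and AUC (h ng/mL) derived from the plasma levels.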

A short description of data set [6]: Half life in mouse at 5 mg/kg, iv. The format is ADME, organism-based. The arrangement: dose 5 mg/kg, route intravenous. As to conditions: in vivo. In outline: as §2
Data set [7] is described as follows: Toxicity in iv dosed rat assessed as maximum tolerated dose. The following applies: in vivo.
Data set [8] deals with PC-3. As to the kind of experiment: Antitumor activity against human PC3 cells xenografted in sc dosed rat assessed as tumor regression dose. The format is functional.
Data set [9] in a line: Half life in rat at 10 mg/kg, iv. Type of data set: ADME, organism-based. Set-up: dose 10 mg/kg, route intravenous. As to conditions: in vivo. An outline of the steps: as §2
Data set [10] is described as follows: AUC in rat at 10 mg/kg, iv. Type of data set: ADME, organism-based. The arrangement: dose 10 mg/kg, route intravenous. The following applies: plasma. In outline:
as §2

In data set [11] the target is Eukaryotic translation initiation factor 2 subunit 1 (Homo sapiens) (UniProt P05198). Put plainly: Inhibition of eIF2alpha autophosphorylation in human A2780 cells. Type of data set: cell-based. In outline: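 MCF-7 (DMEM) and A2780 (RPMI 1640) cells, together with sublines made resistant by culture in rising concentrations of the parent oxindole, were treated with compound for 4 and 24 h respectively. Lysates (20 μg protein) separated by SDS-PAGE and blotted onto nitrocellulose. Phospho-eIF2α read by western blot: milk block, primary antibody overnight at 4 °C, HRP secondary antibody.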
Chain of Eukaryotic translation initiation factor 2 subunit 1 (Homo sapiens) (P05198 whole entry): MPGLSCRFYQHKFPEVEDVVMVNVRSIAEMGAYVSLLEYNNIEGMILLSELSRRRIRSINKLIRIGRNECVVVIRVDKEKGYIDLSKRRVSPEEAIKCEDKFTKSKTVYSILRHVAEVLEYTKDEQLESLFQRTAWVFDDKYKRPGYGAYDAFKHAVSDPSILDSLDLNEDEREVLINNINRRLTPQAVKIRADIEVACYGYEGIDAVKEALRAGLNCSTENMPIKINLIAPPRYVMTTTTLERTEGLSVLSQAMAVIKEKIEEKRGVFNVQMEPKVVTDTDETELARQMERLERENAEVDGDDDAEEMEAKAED

Data set [12] has the same target. As to the kind of experiment: Induction of eIF2alpha phosphorylation in human MCF7 cells.
Data set [13] is described as follows: Half life in rat at 5 mg/kg, iv. Type of data set: ADME, organism-based. The arrangement: dose 5 mg/kg, route intravenous. The following applies: in vivo. An outline of the steps: as §2
Data set [14] in a line: AUC in rat at 5 mg/kg, iv. Type of data set: ADME, organism-based. Set-up: dose 5 mg/kg, route intravenous. The following applies: plasma. In outline:
as §2

Data set [15] relates to MCF7. As to the kind of experiment: Cytotoxicity against human MCF7 cells after 72 hrs at 0.5 uM by WST-1 assay. Type of data set: functional. As to conditions: MCF7, 72 h.

Activity calls are given as the source filed them. No cut-off for these calls is given here.

One may read the IC50 as the concentration at which inhibition is half-maximal. For orientation: AUC means the area under the concentration-time curve, a measure of exposure. High values mean more exposure, low ones less exposure. The half-life is the time in which the quantity being followed falls by half. By MTD is commonly meant the highest dose tested that stayed within the study's limit of toxicity. For `O=C1Nc2c(ccc(F)c2F)C1(c1ccc(O)cc1)c1ccc(O)cc1`, the IC50 in the data set on MCF7 [1] (Homo sapiens, MCF7, 72 h) is 20 nM; in the data set on PC-3 [2] (Homo sapiens, PC-3, 72 h) it was 699 nM; with MDA-MB-468 it was 20 nM; in the data set on MDA-MB-231, above 3000 nM. Further, the Activity with PC-3 [3] amounted to 5 mg/kg. Also, in data set [4], the selectivity ratio came out at 0.4. In data set [5], this compound came in with an AUC of 6770 ng·h/mL. Besides, the half-life in data set [6] is 1.7 h. Besides, the MTD in [7] was 1 mg/kg.

Regarding `COc1ccc2c(c1C)NC(=O)C2(c1ccc(O)cc1)c1ccc(F)cc1` (racemic), the 50% inhibitory concentration (IC50) with MCF7 [1] (Homo sapiens, MCF7, 72 h) came to 6.3 nM; in the data set on PC-3 [2] (Homo sapiens, PC-3, 72 h), 9 nM. For the same compound, the Activity was 10 mg/kg with PC-3 [3] and below 10 mg/kg in the data set with PC-3 [8]. Also, the selectivity ratio in [4] worked out at 3. The compound also gave a half-life in [9] of 1.5 h. The AUC in data set [10] was found to be 3950 ng·h/mL. Further, in [7], the MTD stood at 15 mg/kg.

What is called inhibition is how much of the control response was suppressed. With `COc1ccc2c(c1C)NC(=O)C2(c1ccc(O)cc1)C1CCCCCC1` (racemic), the IC50 is 4.7 nM with MCF7 [1] (Homo sapiens, MCF7, 72 h) and 12 nM in the data set with PC-3 [2] (Homo sapiens, PC-3, 72 h). The inhibition result in data set [11] is “inactive”. The Activity in the data set on PC-3 [3] turned out to be 20 mg/kg; with PC-3 [8] it was 10 mg/kg. Moreover, in [4], the selectivity ratio is 7. In [9], this compound showed a half-life of 1.5 h. In data set [10], this compound returned an AUC of 5760 ng·h/mL. For the same compound, the induction entry in [12] is “inactive”. For the same compound, the maximum tolerated dose (MTD) in [7] is 70 mg/kg.

In the case of `O=C1Nc2c(ccc(F)c2F)C1(c1ccc(O)cc1)C1CCCCC1` (racemic), the IC50 with MCF7 [1] (mcf7) turned out to be 13 nM; in the data set with PC-3 [2] (pc-3), 32 nM. Besides, the Activity in the data set on PC-3 [3] is 10 mg/kg; in the data set with PC-3 [8], below 10 mg/kg. Further, the selectivity ratio in data set [4] was found to be 2. Besides, the AUC is 3550 ng·h/mL in [5] and 1350 ng·h/mL in [14]. In addition, the figures for the half-life in [6] and in [13] were 1.6 h and 1.1 h, respectively. For the same compound, the MTD in [7] worked out at 10 mg/kg.

For the compound `O=C1Nc2c(ccc(F)c2F)C1(c1ccc(O)cc1)C1CCCCCC1` (racemic), the IC50 in the data set with MCF7 [1] (Homo sapiens, MCF7, 72 h) came to 1.2 nM; with PC-3 [2] (Homo sapiens, PC-3, 72 h) it was 12 nM. The Activity in the data set with PC-3 [3] is 10 mg/kg. In addition, the selectivity ratio in [4] is 8. The AUC was found to be 694 ng·h/mL in data set [5] and 2290 ng·h/mL in [14]. Besides, the figures for the half-life in data set [6] and in data set [13] were 1.3 h and 2.1 h, respectively. In data set [7], the MTD was above 40 mg/kg.

Take `O=C1Nc2ccccc2C1(c1ccc(O)cc1)c1ccc(O)cc1` [OXYPHENISATINE]: the IC50 with PC-3 [2] (Homo sapiens, PC-3, 72 h) is above 1000 nM. In the data set with MCF7 [15], at 0.5 µM the inhibition was 73%.
